Reference: the M2OR odorant receptor database

Columns and labels:
Conditions in all cases: stereoisomer not certain
OR52I1 (Homo sapiens) = biological target: T1, OR52I1 (Homo sapiens) (UniProt Q8NGK6)
T1 sequence (whole entry): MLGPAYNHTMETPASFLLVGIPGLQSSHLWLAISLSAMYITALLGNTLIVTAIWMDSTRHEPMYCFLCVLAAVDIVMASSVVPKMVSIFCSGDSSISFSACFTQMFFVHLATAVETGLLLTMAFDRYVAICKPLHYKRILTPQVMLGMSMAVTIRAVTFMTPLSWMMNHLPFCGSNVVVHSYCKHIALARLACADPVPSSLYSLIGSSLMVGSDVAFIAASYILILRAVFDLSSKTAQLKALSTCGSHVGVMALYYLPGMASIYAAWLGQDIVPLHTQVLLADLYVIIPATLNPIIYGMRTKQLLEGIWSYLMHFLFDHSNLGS
How it was run: (§1)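 Transient luciferase assays in mammalian cell lines were common, though methods varied by source. The values come from published papers and their supplementary material, with extra details from the original authors when needed. Responsive refers to a measured signal the original authors judged statistically different from baseline, and non-responsive (inactive) to the remainder.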

OR52I2 (Homo sapiens) = biological target: T2, OR52I2 (Homo sapiens) (UniProt Q8NH67)
T2 sequence (whole entry): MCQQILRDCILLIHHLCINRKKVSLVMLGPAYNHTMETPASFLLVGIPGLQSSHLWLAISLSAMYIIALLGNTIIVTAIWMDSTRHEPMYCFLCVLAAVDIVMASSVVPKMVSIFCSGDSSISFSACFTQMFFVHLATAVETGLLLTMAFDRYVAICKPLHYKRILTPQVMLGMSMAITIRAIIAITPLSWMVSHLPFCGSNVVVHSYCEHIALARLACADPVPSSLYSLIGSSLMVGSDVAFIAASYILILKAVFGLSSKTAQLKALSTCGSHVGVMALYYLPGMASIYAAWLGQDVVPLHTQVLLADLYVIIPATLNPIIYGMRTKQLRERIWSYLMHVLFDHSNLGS
How it was run: as §1

OR52J3 (Homo sapiens) = OR52J3 (Homo sapiens) (UniProt Q8NH60)
How it was run: as §1

OR52K1 (Homo sapiens) = biological target: T3, OR52K1 (Homo sapiens) (UniProt Q8NGK4)
T3 sequence (whole entry): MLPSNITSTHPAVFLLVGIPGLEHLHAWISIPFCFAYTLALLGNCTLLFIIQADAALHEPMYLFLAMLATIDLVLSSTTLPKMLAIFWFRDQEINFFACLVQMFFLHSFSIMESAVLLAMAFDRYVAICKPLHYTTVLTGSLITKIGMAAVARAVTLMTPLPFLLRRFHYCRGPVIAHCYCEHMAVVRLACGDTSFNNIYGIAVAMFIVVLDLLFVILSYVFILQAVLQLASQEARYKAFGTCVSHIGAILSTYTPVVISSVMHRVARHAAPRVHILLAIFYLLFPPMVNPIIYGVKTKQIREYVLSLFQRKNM
How it was run: as §1

OR52K2 (Homo sapiens) = biological target: T4, OR52K2 (Homo sapiens) (UniProt Q8NGK3)
T4 sequence (whole entry): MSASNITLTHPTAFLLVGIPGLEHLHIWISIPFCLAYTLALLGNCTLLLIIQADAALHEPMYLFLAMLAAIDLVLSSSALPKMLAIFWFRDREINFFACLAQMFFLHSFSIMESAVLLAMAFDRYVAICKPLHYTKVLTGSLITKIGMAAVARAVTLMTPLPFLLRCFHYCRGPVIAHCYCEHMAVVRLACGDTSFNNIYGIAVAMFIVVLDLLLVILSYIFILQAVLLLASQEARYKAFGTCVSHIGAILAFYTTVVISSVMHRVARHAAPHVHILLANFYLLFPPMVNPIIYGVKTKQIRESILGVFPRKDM
How it was run: as §1

OR52L1 (Homo sapiens) = biological target: T5, OR52L1 (Homo sapiens) (UniProt Q8NGH7)
T5 sequence (whole entry): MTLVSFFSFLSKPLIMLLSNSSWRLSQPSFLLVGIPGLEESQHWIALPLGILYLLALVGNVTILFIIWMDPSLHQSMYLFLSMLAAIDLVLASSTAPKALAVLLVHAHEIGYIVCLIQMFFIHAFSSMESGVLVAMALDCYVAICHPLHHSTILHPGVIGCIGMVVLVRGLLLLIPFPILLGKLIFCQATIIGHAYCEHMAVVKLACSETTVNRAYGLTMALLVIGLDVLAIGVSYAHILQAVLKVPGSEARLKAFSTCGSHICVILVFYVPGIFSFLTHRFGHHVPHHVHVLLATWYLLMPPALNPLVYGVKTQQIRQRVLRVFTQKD
How it was run: as §1

OR52M1 (Homo sapiens) = biological target: T6, OR52M1 (Homo sapiens) (UniProt Q8NGK5)
T6 sequence (whole entry): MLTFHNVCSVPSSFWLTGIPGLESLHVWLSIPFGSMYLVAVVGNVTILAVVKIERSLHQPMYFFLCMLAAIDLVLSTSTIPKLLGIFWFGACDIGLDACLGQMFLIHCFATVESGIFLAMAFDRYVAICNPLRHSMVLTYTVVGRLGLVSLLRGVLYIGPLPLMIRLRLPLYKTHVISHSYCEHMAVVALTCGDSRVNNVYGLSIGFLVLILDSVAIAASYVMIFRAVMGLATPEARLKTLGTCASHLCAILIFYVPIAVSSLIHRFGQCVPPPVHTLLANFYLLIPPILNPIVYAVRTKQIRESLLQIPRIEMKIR
How it was run: as §1

OR52N1 (Homo sapiens) = biological target: T7, OR52N1 (Homo sapiens) (UniProt Q8NH53)
T7 sequence (whole entry): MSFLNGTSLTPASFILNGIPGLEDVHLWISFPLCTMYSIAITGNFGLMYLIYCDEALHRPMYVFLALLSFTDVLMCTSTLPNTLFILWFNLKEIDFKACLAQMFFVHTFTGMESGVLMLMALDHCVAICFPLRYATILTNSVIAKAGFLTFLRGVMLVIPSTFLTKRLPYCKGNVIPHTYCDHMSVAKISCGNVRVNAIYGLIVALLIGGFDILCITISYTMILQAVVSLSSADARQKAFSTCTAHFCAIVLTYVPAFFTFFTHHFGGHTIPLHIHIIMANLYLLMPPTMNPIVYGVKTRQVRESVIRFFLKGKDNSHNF
How it was run: as §1

OR52N2 (Homo sapiens) = biological target: T8, OR52N2 (Homo sapiens) (UniProt Q8NGI0)
T8 sequence (whole entry): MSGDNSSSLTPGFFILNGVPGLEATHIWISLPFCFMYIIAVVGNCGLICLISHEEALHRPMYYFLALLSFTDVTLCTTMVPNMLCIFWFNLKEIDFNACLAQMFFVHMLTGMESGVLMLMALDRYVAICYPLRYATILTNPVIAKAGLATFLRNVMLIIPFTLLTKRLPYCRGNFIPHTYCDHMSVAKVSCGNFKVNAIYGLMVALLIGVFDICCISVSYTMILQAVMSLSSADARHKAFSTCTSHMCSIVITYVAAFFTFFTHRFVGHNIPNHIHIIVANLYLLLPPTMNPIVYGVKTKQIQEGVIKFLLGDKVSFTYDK
How it was run: as §1

OR52N4 (Homo sapiens) = biological target: T9, OR52N4 (Homo sapiens) (UniProt Q8NGI2)
T9 sequence (whole entry): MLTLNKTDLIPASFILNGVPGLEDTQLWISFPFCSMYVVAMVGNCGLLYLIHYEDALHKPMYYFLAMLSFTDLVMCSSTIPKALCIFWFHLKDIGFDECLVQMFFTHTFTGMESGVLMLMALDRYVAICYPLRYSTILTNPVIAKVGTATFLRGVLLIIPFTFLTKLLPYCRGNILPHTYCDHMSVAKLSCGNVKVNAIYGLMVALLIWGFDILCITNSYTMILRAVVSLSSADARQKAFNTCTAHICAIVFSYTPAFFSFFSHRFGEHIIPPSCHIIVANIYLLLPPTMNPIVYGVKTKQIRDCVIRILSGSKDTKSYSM
How it was run: as §1

OR52N5 (Homo sapiens) = biological target: T10, OR52N5 (Homo sapiens) (UniProt Q8NH56)
T10 sequence (whole entry): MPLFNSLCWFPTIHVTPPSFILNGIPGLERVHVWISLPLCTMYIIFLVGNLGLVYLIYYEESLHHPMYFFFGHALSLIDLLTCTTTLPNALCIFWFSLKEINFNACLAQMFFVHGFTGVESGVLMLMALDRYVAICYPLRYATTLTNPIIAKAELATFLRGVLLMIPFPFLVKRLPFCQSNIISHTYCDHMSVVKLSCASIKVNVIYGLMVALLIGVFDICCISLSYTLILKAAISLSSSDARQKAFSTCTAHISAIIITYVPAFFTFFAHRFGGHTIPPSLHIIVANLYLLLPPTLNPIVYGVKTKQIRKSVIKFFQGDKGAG
How it was run: as §1

OR52R1 (Homo sapiens) = biological target: T11, OR52R1 (Homo sapiens) (UniProt Q8NGF1)
T11 sequence (whole entry): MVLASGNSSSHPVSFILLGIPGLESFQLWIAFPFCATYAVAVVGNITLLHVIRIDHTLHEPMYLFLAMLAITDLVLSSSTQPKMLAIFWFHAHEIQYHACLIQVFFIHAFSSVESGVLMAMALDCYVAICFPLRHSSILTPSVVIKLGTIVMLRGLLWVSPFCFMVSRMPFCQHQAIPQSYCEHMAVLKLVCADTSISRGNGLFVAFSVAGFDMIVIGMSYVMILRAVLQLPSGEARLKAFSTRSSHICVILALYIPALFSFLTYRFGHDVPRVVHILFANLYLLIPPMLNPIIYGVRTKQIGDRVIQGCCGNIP
How it was run: as §1

OR52W1 (Homo sapiens) = biological target: T12, OR52W1 (Homo sapiens) (UniProt Q6IF63)
T12 sequence (whole entry): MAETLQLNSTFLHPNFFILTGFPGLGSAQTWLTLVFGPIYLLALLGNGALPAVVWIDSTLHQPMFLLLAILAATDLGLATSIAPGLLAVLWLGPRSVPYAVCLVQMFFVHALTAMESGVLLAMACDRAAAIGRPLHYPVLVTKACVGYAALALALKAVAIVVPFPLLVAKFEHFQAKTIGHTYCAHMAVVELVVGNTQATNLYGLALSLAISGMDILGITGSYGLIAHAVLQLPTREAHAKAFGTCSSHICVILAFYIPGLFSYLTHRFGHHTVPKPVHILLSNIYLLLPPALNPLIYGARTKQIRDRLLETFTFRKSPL
How it was run: as §1

OR56A1 (Homo sapiens) = biological target: T13, OR56A1 (Homo sapiens) (UniProt Q8NGH5)
T13 sequence (whole entry): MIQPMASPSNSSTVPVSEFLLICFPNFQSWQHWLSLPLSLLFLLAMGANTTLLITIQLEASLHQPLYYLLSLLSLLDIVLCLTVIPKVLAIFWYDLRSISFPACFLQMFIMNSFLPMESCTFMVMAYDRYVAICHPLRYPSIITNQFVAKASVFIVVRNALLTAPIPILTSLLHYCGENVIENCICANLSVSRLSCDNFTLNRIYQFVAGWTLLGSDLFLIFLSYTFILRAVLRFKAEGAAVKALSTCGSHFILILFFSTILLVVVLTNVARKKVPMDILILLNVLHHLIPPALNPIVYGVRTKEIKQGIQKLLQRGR
How it was run: as §1

OR56A3 (Homo sapiens) = biological target: T14, OR56A3 (Homo sapiens) (UniProt Q8NH54)
T14 sequence (whole entry): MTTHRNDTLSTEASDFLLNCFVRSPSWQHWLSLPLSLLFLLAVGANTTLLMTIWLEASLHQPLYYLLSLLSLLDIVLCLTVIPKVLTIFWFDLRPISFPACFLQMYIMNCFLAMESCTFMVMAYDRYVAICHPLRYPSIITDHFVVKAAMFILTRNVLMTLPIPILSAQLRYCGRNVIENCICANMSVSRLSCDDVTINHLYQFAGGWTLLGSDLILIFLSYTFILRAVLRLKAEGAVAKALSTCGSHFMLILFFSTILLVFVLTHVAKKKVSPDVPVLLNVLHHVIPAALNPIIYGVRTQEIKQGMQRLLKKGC
How it was run: as §1

OR56A4 (Homo sapiens) = biological target: T15, OR56A4 (Homo sapiens) (UniProt Q8NGH8)
T15 sequence (whole entry): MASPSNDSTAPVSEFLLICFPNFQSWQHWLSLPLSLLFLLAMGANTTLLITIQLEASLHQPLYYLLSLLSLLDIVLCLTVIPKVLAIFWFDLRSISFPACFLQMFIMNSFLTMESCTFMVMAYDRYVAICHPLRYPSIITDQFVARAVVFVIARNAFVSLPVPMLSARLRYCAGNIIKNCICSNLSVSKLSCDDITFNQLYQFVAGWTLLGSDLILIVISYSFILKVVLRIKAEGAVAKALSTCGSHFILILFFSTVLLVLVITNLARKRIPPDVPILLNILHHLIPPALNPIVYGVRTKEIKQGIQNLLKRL
How it was run: as §1

OR56B1 (Homo sapiens) = biological target: T16, OR56B1 (Homo sapiens) (UniProt Q8NGI3)
T16 sequence (whole entry): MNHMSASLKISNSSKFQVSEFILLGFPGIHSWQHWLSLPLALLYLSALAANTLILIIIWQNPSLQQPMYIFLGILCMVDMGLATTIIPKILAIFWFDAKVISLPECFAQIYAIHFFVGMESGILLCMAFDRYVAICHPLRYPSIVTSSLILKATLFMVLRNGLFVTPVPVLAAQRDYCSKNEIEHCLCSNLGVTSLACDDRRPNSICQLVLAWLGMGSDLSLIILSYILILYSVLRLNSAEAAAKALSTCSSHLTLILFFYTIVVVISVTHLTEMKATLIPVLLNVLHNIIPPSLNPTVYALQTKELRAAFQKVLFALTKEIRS
How it was run: as §1

Sequence of OR52J3 (Homo sapiens) (Q8NH60 whole entry): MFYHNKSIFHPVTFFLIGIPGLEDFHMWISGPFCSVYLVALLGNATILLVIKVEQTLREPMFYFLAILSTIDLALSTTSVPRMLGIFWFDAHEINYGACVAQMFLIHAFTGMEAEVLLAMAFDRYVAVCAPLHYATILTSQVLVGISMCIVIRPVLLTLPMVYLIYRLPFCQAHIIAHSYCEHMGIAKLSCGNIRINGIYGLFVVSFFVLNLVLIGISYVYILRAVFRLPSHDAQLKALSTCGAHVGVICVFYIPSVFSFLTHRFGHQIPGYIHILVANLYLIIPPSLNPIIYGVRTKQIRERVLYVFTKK

Structure (SMILES): CCCCCC1CCCC(=O)O1 (configuration not stated)
- odorant receptor agonist call (OR52I1 (Homo sapiens)): inactive
- odorant receptor agonist call (OR52I2 (Homo sapiens)): inactive
- odorant receptor agonist call (OR52J3 (Homo sapiens)): inactive
- odorant receptor agonist call (OR52K1 (Homo sapiens)): active
- odorant receptor agonist call (OR52K2 (Homo sapiens)): inactive
- odorant receptor agonist call (OR52L1 (Homo sapiens)): active
- odorant receptor agonist call (OR52M1 (Homo sapiens)): active
- odorant receptor agonist call (OR52N1 (Homo sapiens)): inactive
- odorant receptor agonist call (OR52N2 (Homo sapiens)): inactive
- odorant receptor agonist call (OR52N4 (Homo sapiens)): inactive
- odorant receptor agonist call (OR52N5 (Homo sapiens)): active
- odorant receptor agonist call (OR52R1 (Homo sapiens)): active
- odorant receptor agonist call (OR52W1 (Homo sapiens)): inactive
- odorant receptor agonist call (OR56A1 (Homo sapiens)): inactive
- odorant receptor agonist call (OR56A3 (Homo sapiens)): inactive
- odorant receptor agonist call (OR56A4 (Homo sapiens)): inactive
- odorant receptor agonist call (OR56B1 (Homo sapiens)): inactive
